Data taken from ChEMBL document CHEMBL4184143 (J Med Chem, 2017).

Assays:
[1] = biological target: T1, Bromodomain-containing protein 4 (Homo sapiens, UniProt O60885); experiment: Inhibition of FAM-labeled ZBA248 binding to recombinant human N-terminal His6-tagged BRD4 bromodomain 2 (333 to 460 residues) expressed in Rosetta2 DE3 cells after 30 mins by Flourescence polarization assay; format: biochemical
[2] = tested on: MOLM-13; experiment: Growth inhibition of human MOLM13 cells after 4 days by WST-8 assay; format: functional, cell-based; conditions: MOLM-13, 96 h
Outline: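 MOLM-13 leukemia cells were seeded at 10,000 cells/well and exposed to serially diluted compound for 4 days. Signal was normalized to DMSO controls, and IC50 was fitted by nonlinear regression.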

[3] = Half life in CD1 mouse liver microsomes at 1 uM by LC/MS method; format: ADME, microsome
[4] = biological target: T1, Bromodomain-containing protein 4; experiment: Inhibition of FAM-labeled ZBA248 binding to recombinant human N-terminal His6-tagged BRD4 bromodomain 1 (44 to 168 residues) expressed in Rosetta2 DE3 cells after 30 mins by Flourescence polarization assay; format: biochemical
[5] = Half life in Sprague-Dawley rat liver microsomes at 1 uM by LC/MS method; format: ADME, microsome
[6] = Half life in human liver microsomes at 1 uM by LC/MS method; format: ADME, microsome
[7] = tested on: MV4-11; experiment: Growth inhibition of human MV4-11 cells after 4 days by WST-8 assay; format: functional, cell-based; conditions: MV4-11, 96 h
[8] = Drug level in SCID mouse at 25 mg/kg, po after 1 hr by LC-MS/MS analysis; format: ADME, organism-based; conditions: in vivo, read-out: Drug uptake
Outline: (§1)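 SCID mice received a single oral dose of 25 mg/kg in 20% (v/v) PCP/70% (v/v) PBS vehicle. Blood was collected and centrifuged to plasma, which was stored at −80 °C. Plasma drug concentration was measured by a validated LC–MS/MS method.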

[9] = Drug level in SCID mouse at 25 mg/kg, po after 3 hrs by LC-MS/MS analysis; format: ADME, organism-based; conditions: in vivo, read-out: Drug uptake; outline: as §1
[10] = Drug level in SCID mouse at 25 mg/kg, po after 6 hrs by LC-MS/MS analysis; format: ADME, organism-based; conditions: in vivo, read-out: Drug uptake; outline: as §1
[11] = tested on: Mus musculus; experiment: Toxicity in SCID mouse implanted with human MV4-11 cells at 50 mg/kg, po qd measured 2 to 3 times weekly during treatment and once weekly post dose; format: organism-based; conditions: in vivo
Outline: (§2)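 At ~100 mm3, mice were randomized to treatment or vehicle control. Tumors were measured by electronic calipers. Animals were checked daily for signs of toxicity and weighed 2–3 times weekly on treatment, then at least weekly afterwards.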

[12] = tested on: Mus musculus; experiment: Toxicity in SCID mouse implanted with human MV-411 cells assessed as weight loss at 50 mg/kg, po qd measured 2 to 3 times weekly during treatment and weekly post dose; format: organism-based; conditions: in vivo; outline: as §2
[13] = tested on: MV4-11; experiment: Antitumor activity against human MV4-11 cells xenografted in SCID mouse assessed as tumor growth inhibition at 50 mg/kg, po qd measured 2 to 3 times weekly during treatment and once weekly post dose; format: functional; conditions: MV4-11, po, read-out: TGI; outline: as §2
[14] = AUC (0 to t) in Sprague-Dawley rat at 25 mg/kg, po by LC/MS method; format: ADME, organism-based; conditions: in vivo
Outline: (§3)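 Sprague Dawley rats were dosed iv at 5 mg/kg or orally at 25 mg/kg, with compound dissolved in 20% (v/v) PCP/70% (v/v) PBS vehicle. Blood was drawn by catheter at 0, 5, 15, 30 min and 1, 2, 4, 6, 8, 24 h and spun to plasma, which was stored at −80 °C. Plasma drug was quantified by a validated LC–MS/MS method, and parameters were derived noncompartmentally.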

[15] = Half life in Sprague-Dawley rat at 25 mg/kg, po by LC/MS method; format: ADME, organism-based; conditions: in vivo; outline: as §3
[16] = Cmax in Sprague-Dawley rat at 25 mg/kg, po by LC/MS method; format: ADME, organism-based; design: dose 25 mg/kg, route oral; conditions: in vivo; outline: as §3
[17] = Aqueous solubility of the compound in 5% DMSO/10% cremophor/85% saline; format: physicochemical; conditions: buffer

Row | IC50 [1] | Ki [1] | IC50 [2] | IC50 [4] | Ki [4] | IC50 [7] | Structure (SMILES) | also measured
1 | 5.2 nM | 1.6 nM | 69 nM | 19.7 nM | 5.7 nM | 17 nM | COc1cc2c(cc1-c1c(C)noc1C)[nH]c1nc(C)nc(-c3cc(C)nc4ccccc34)c12 | t1/2 [3]: > 1 h; t1/2 [5]: > 1 h; t1/2 [6]: > 1 h
2 | 14.6 nM | 4.2 nM | 243 nM | 73.1 nM | 31.8 nM | 69 nM | COc1cc(-c2nc(C)nc3[nH]c4cc(-c5c(C)noc5C)c(OC)cc4c23)c2ccccc2n1 | 
3 | 12.2 nM | 2.8 nM | 380 nM | 32.4 nM | 9.3 nM | 29 nM | COc1cc2c(cc1-c1c(C)noc1C)[nH]c1ncnc(-c3c(C)oc4ccccc34)c12 | 
4 | 12.7 nM | 3.8 nM | 124 nM | 35.6 nM | 9.5 nM | 47 nM | COc1cc2c(cc1-c1c(C)noc1C)[nH]c1nc(C)nc(-c3cncc4ccccc34)c12 | 
5 | 92.7 nM | 26.9 nM | 971 nM | 393 nM | 122 nM | 77 nM | COc1cc2c(cc1-c1c(C)noc1C)[nH]c1nc(C)nc(-c3cc(C(F)(F)F)nc4ccccc34)c12 | 
6 | 128 nM | 42.6 nM | 716 nM | 397 nM | 136 nM | 423 nM | COc1cc2c(cc1-c1c(C)noc1C)[nH]c1nc(C)nc(-c3cnc4ccccc4c3)c12 | 
7 | 15.5 nM | 3.1 nM | 76 nM | 30.9 nM | 10.1 nM | 28 nM | COc1cc2c(cc1-c1c(C)noc1C)[nH]c1nc(C)nc(-c3cccc4ncccc34)c12 | 
8 | 1.9 nM | < 0.5 nM | 20 nM | 6.1 nM | 0.8 nM | 2 nM | COc1cc2c(cc1-c1c(C)noc1C)[nH]c1nc(C)nc(-c3c(C)[nH]c4ccccc34)c12 | t1/2 [3]: > 1 h; t1/2 [5]: > 1 h; t1/2 [6]: 0.15 h
9 | 25.9 nM | 9.1 nM | 127 nM | 10.8 nM | 4.2 nM | 13 nM | COc1cc2c(cc1-c1c(C)noc1C)[nH]c1ncnc(-c3c(C)[nH]c4cnccc34)c12 | 
10 | 167 nM | 52.3 nM | 1140 nM | 316 nM | 78.6 nM | > 1000 nM | COc1cc2c(cc1-c1c(C)noc1C)[nH]c1nc(C)nc(-c3cccc4ccncc34)c12 | 
11 | 436 nM | 146 nM | 656 nM | 451 nM | 139 nM | 295 nM | COc1cc2c(cc1-c1c(C)noc1C)[nH]c1nc(C)nc(-c3cccc4cnccc34)c12 | 
12 | 1.1 nM | < 0.5 nM | 65 nM | 5 nM | 0.7 nM | 6.6 nM | COc1cc2c(cc1-c1c(C)noc1C)[nH]c1ncnc(-c3c(C)[nH]c4ccccc34)c12 | AUC(0-t) [14]: 13400 ng·h/mL; t1/2 [3]: 0.067 h; half-life [15]: 1.7 h; t1/2 [5]: > 1 h; t1/2 [6]: 0.13 h; Cmax [16]: 1400 ng/mL; solubility [17]: Insoluble

The next lines start with the compound.

Row | Structure (SMILES) | IC50 [1] | Ki [1] | IC50 [2] | IC50 [4] | Ki [4] | IC50 [7] | also measured
13 | COc1cc2c(cc1-c1c(C)noc1C)[nH]c1ncnc(-c3c[nH]c4cnccc34)c12 | 22.7 nM | 7.1 nM | 489 nM | 11.6 nM | 7 nM | 190 nM | 
14 | COc1cc2c(cc1-c1c(C)noc1C)[nH]c1ncnc(-c3c(C4CC4)n[nH]c3C)c12 | 11.7 nM | 2.7 nM | 36 nM | 24.1 nM | 7 nM | 6 nM | concentration at 1 h [8]: 2200 ng/mL; concentration at 3 h [9]: 872 ng/mL; concentration at 6 h [10]: 72 ng/mL
15 | COc1cc2c(cc1-c1c(C)noc1C)[nH]c1nc(C)nc(-c3cccc4cccnc34)c12 | 193 nM | 58.2 nM |  | 412 nM | 129 nM | 334 nM | 
16 | COc1cc2c(cc1-c1c(C)noc1C)[nH]c1ncnc(-c3c[nH]c4ccccc34)c12 | 5.5 nM | 1.1 nM | 205 nM | 20.3 nM | 4.9 nM | 57 nM | 
17 | COc1cc2c(cc1-c1c(C)noc1C)[nH]c1ncnc(-c3cnoc3)c12 | 1880 nM | 641 nM |  | 2060 nM | 655 nM |  | 
18 | COc1cc2c(cc1-c1c(C)noc1C)[nH]c1ncnc(-c3ccoc3)c12 | 180 nM | 56.4 nM | > 10000 nM | 155 nM | 44.3 nM | 2860 nM | 
19 | COc1cc2c(cc1-c1c(C)noc1C)[nH]c1ncnc(Cl)c12 | 1760 nM | 476 nM |  | 1130 nM | 387 nM |  | 
20 | COc1cc2c(cc1-c1c(C)noc1C)[nH]c1ncnc(N[C@H](C)c3ccccn3)c12 | 26.4 nM | 10.4 nM |  | 39.2 nM | 12 nM |  | 
21 | COc1cc2c(cc1-c1c(C)noc1C)[nH]c1ncnc(-c3cnn4ccccc34)c12 | 26.5 nM | 6.5 nM | 139 nM | 48.7 nM | 28 nM | 13 nM | 
22 | COc1cc2c(cc1-c1c(C)noc1C)[nH]c1ncnc(-c3nn(C)c4ccccc34)c12 | 74.9 nM | 22.5 nM | > 10000 nM | 147 nM | 85.1 nM | > 10000 nM | 
23 | COc1cc2c(cc1-c1c(C)noc1C)ncc1[nH]c(=O)n([C@H](C)c3ccccn3)c12 |  |  |  |  |  |  | Activity [11]: Non-Toxic; Activity [12]: Non-Toxic; inhibition in vivo at 50 mg/kg [13]: > 80%
24 | COc1cc2c(cc1-c1c(C)noc1C)[nH]c1ncnc(-n3ccnc3)c12 | 1140 nM | 335 nM | 9270 nM | 1460 nM | 456 nM | 1060 nM | 
25 | COc1cc2c(cc1-c1c(C)noc1C)[nH]c1ncnc(-c3c(C)nn(C)c3C)c12 | 89.7 nM | 31.2 nM | 193 nM | 40.9 nM | 18.5 nM | 95 nM | 
26 | COc1cc2c(cc1-c1c(C)noc1C)[nH]c1ncnc(-c3c(C)noc3C)c12 | 164 nM | 68.7 nM | 709 nM | 102 nM | 41.2 nM | 182 nM | 
27 | COc1cc2c(cc1-c1c(C)noc1C)[nH]c1ncnc(-n3nnc4ccccc43)c12 | > 1000 nM | > 1000 nM | > 10000 nM | > 1000 nM | > 1000 nM | > 10000 nM | 
28 | COc1cc2c(cc1-c1c(C)noc1C)[nH]c1ncnc(-c3cc[nH]c3)c12 | 108 nM | 30.6 nM | 612 nM | 165 nM | 51.9 nM | 253 nM | 
29 | COc1cc2c(cc1-c1c(C)noc1C)[nH]c1ncnc(-c3cn[nH]c3)c12 | 199 nM | 57 nM |  | 393 nM | 131 nM |  | 
30 | COc1cc2c(cc1-c1c(C)noc1C)[nH]c1ncnc(-c3c(C)n[nH]c3C)c12 | 63.5 nM | 20.2 nM | 233 nM | 51.7 nM | 19.7 nM | 99 nM | 
31 | COc1cc2c(cc1-c1c(C)noc1C)[nH]c1ncnc(-n3cnc4ccccc43)c12 | 9.4 nM | 2.8 nM | 262 nM | 29.4 nM | 9.9 nM | 15 nM | 
